Assay results taken from ChEMBL document CHEMBL1156763, “1,8-Naphthyridines VIII. Novel 5-aminoimidazo[1,2-a] [1,8]naphthyridine-6-carboxamide and 5-amino[1,2,4]triazolo[4,3-a] [1,8]naphthyridine-6-carboxamide derivatives showing potent analgesic or anti-inflammatory activity, respectively, and completely devoid of acute gastrolesivity” (Eur J Med Chem, 2010).

Tests used:
Mus musculus [1] = assay: Analgesic activity in Swiss mouse assessed as inhibition of acetic acid-induced writhing response at 25 mg/kg, po administered 1 hr before acetic acid challenge measured for 30 mins relative to control; type: functional
Summary of the method: (§1)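 Mice of either sex (25–35 g), fasted overnight, dosed by oral gavage with test agent suspended in 0.5% methylcellulose; controls got vehicle alone. Each hind-limb full extension counted as a writhe over 30 min after the noxious agent. % inhibition from treated vs control writhing; groups of 8–10; Student's t-test. Dosing starts at 100 mg/kg, then halved stepwise.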

Mus musculus [2] = assay: Sedative activity in Swiss mouse assessed as inhibition of spontaneous locomotor activity at 50 mg/kg, po dose measured for every 5 mins up to 90 mins; type: organism-based; set-up: dose 50 mg/kg, route oral
Summary of the method: (§2)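 Overnight-fasted mice given compound (0.5% methylcellulose) or vehicle by oral gavage, then housed singly in an activity cage. Locomotion auto-recorded in 5-min intervals for 90 min; pulses of the final 30 min scored. % inhibition versus controls; runs between 9.00 and 13.00; groups of 8–10; Student's t-test.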

Rattus norvegicus [3] = assay: Antiinflammatory activity against carrageenan-induced paw edema in Wistar rat assessed as inhibition of hind paw edema at 12.5 mg/kg, po administered 1 hr prior to carrageenan challenge measured after 3 hrs relative to control; type: functional
Summary of the method: (§3)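 Wistar rats of either sex (250–300 g), fasted overnight, gavaged with compound in 0.5% methylcellulose. 1 h later, 0.1 mL 1% carrageenan injected subcutaneously into the plantar hind paw. Paw volume read by plethysmometer right after injection and 3 h later. Control edema set as 100, % inhibition from swelling difference. Groups of 8–10; Student's t-test.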

Rattus norvegicus [4] = assay: Acute gastrolesivity in Wistar rat assessed as appearance of gastric damage at 200 mg/kg, po after 5 hrs; type: toxicity, organism-based, Stomach; set-up: dose 200 mg/kg, route oral; conditions: in vivo
Summary of the method: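 Wistar rats (250–300 g), either sex, fasted overnight; compound suspended in 0.5% methylcellulose, single oral gavage at 200 mg kg^-1 (1 mL 100 g^-1). Stomachs excised 5 h later, fixed in 2% formalin, opened along greater curvature, examined by stereomicroscope by blinded observer. Reported as number of animals with gastric damage over treated animals (eight per group).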

Rattus norvegicus [5] = assay: Antiinflammatory activity against carrageenan-induced paw edema in Wistar rat assessed as inhibition of hind paw edema at 25 mg/kg, po administered 1 hr prior to carrageenan challenge measured after 3 hrs relative to control; type: functional; summary of the method: as §3
Rattus norvegicus [6] = assay: Antiinflammatory activity against carrageenan-induced paw edema in Wistar rat assessed as inhibition of hind paw edema at 50 mg/kg, po administered 1 hr prior to carrageenan challenge measured after 3 hrs relative to control; type: functional; summary of the method: as §3
Rattus norvegicus [7] = assay: Antiinflammatory activity against carrageenan-induced paw edema in Wistar rat assessed as inhibition of hind paw edema at 6.25 mg/kg, po administered 1 hr prior to carrageenan challenge measured after 3 hrs relative to control; type: functional; summary of the method: as §3
Mus musculus [8] = assay: Analgesic activity in Swiss mouse assessed as inhibition of acetic acid-induced writhing response at 100 mg/kg, po administered 1 hr before acetic acid challenge measured for 30 mins relative to control; type: functional; summary of the method: as §1
Mus musculus [9] = assay: Analgesic activity in Swiss mouse assessed as inhibition of acetic acid-induced writhing response at 50 mg/kg, po administered 1 hr before acetic acid challenge measured for 30 mins relative to control; type: functional; summary of the method: as §1
Rattus norvegicus [10] = assay: Antiinflammatory activity against carrageenan-induced paw edema in Wistar rat assessed as inhibition of hind paw edema at 100 mg/kg, po administered 1 hr prior to carrageenan challenge measured after 3 hrs relative to control; type: functional; summary of the method: as §3
Mus musculus [11] = assay: Analgesic activity in Swiss mouse assessed as inhibition of acetic acid-induced writhing response at 12.5 mg/kg, po administered 1 hr before acetic acid challenge measured for 30 mins relative to control; type: functional; summary of the method: as §1
Mus musculus [12] = assay: Analgesic activity in Swiss mouse assessed as inhibition of acetic acid-induced writhing response at 6.25 mg/kg, po administered 1 hr before acetic acid challenge measured for 30 mins relative to control; type: functional; summary of the method: as §1
Mus musculus [13] = assay: Analgesic activity in Swiss mouse assessed as inhibition of acetic acid-induced writhing response at 1.6 mg/kg, po administered 1 hr before acetic acid challenge measured for 30 mins relative to control; type: functional
Mus musculus [14] = assay: Analgesic activity in Swiss mouse assessed as inhibition of acetic acid-induced writhing response at 3.12 mg/kg, po administered 1 hr before acetic acid challenge measured for 30 mins relative to control; type: functional
Mus musculus [15] = assay: Sedative activity in Swiss mouse assessed as inhibition of spontaneous locomotor activity at 100 mg/kg, po dose measured for every 5 mins up to 90 mins; type: organism-based; set-up: dose 100 mg/kg, route oral; summary of the method: as §2

SMILES	inhibition in vivo at 25 mg/kg (Mus musculus [1]) [%]	inhibition at 50 mg/kg (Mus musculus [2]) [%]	inhibition in vivo at 12.5 mg/kg (Rattus norvegicus [3]) [%]	Activity (Rattus norvegicus [4])	inhibition in vivo at 25 mg/kg (Rattus norvegicus [5]) [%]	inhibition in vivo at 50 mg/kg (Rattus norvegicus [6]) [%]	inhibition in vivo at 6.25 mg/kg (Rattus norvegicus [7]) [%]	inhibition in vivo at 100 mg/kg (Mus musculus [8]) [%]	inhibition in vivo at 50 mg/kg (Mus musculus [9]) [%]	inhibition in vivo at 100 mg/kg (Rattus norvegicus [10]) [%]	inhibition in vivo at 12.5 mg/kg (Mus musculus [11]) [%]	inhibition in vivo at 6.25 mg/kg (Mus musculus [12]) [%]	inhibition in vivo at 1.6 mg/kg (Mus musculus [13]) [%]	inhibition in vivo at 3.12 mg/kg (Mus musculus [14]) [%]	inhibition at 100 mg/kg (Mus musculus [15]) [%]
CCN(CC)C(=O)c1c(N(C)CC)c2cccnc2n2c(C(C)C)nnc12	17	22	51	Non-toxic	65	67	42	81	59	71	–	–	–	–	–
CCN(CC)C(=O)c1c(NC(C)C)c2cccnc2n2c(C(C)C)nnc12	33	64	68	Non-toxic	75	75	–	83	54	81	0	–	–	–	–
CCN(CC)C(=O)c1c(NCC(C)C)c2cccnc2n2c(C(C)C)nnc12	–	–	50	Non-toxic	61	66	27	100	33	70	–	–	–	–	–
CCC(CC)Nc1c(C(=O)N(CC)CC)c2nnc(C(C)C)n2c2ncccc12	58	84	45	Non-toxic	47	47	11	91	75	50	49	36	–	–	–
CCN(CC)C(=O)c1c(N2CCN(C)CC2)c2cccnc2n2c(C(C)C)nnc12	90	100	–	Non-toxic	–	–	–	88	85	–	92	83	39	85	–
CCN1CCN(c2c(C(=O)N(CC)CC)c3ncc(C)n3c3ncccc23)CC1	54	46	–	Non-toxic	–	–	–	83	48	10	0	–	–	–	63
CCc1nnc2c(C(=O)N(CC)CC)c(N(C)CC(C)C)c3cccnc3n12	–	–	8	Non-toxic	28	42	–	92	26	39	–	–	–	–	60
CCN(CC)C(=O)c1c(N2CCN(CCO)CC2)c2cccnc2n2ccnc12	–	–	–	Non-toxic	–	–	–	41	12	0	–	–	–	–	39
CCN(C)C(=O)c1c(NC(C)C)c2cccnc2n2c(C(C)C)nnc12	–	–	–	Non-toxic	–	0	–	82	0	46	–	–	–	–	96
CCN(CC)C(=O)c1c(N2CCN(C)CC2)c2cccnc2n2c(C)cnc12	83	20	–	Non-toxic	–	–	–	85	86	0	21	–	–	–	80
C=CCNc1c(C(=O)N(CC)CC)c2nnc(C(C)C)n2c2ncccc12	–	–	32	Non-toxic	52	49	25	79	28	60	–	–	–	–	64
CCN(CC)C(=O)c1c(N2CCN(c3ccccc3OC)CC2)c2cccnc2n2ccnc12	–	–	–	Non-toxic	–	–	–	63	0	16	–	–	–	–	86
CCCN(C)c1c(C(=O)N(CC)CC)c2nnc(C(C)C)n2c2ncccc12	–	–	44	Non-toxic	42	55	23	71	37	71	–	–	–	–	62
CCN(CC)C(=O)c1c(NCC(C)C)c2cccnc2n2ccnc12	48	28	–	Non-toxic	–	–	–	71	48	0	0	–	–	–	68
CCN(CC)C(=O)c1c(N2CCN(Cc3ccccc3)CC2)c2cccnc2n2ccnc12	–	–	–	Non-toxic	–	10	–	46	0	26	–	–	–	–	42
CCN(CC)C(=O)c1c(N2CCN(C)CC2)c2cccnc2n2c(N(C)C)cnc12	–	30	–	Non-toxic	–	–	–	83	16	0	–	–	–	–	44
CCN1CCN(c2c(C(=O)N(CC)CC)c3nccn3c3ncccc23)CC1	–	–	–	Non-toxic	–	–	–	80	30	5	–	–	–	–	67
CCOC(=O)c1cn2c(n1)c(C(=O)N(CC)CC)c(N1CCN(C)CC1)c1cccnc12	–	–	–	Non-toxic	–	–	–	75	2	0	–	–	–	–	0
CCN(CC)C(=O)c1c(NC)c2cccnc2n2c(C)cnc12	–	–	–	Non-toxic	–	20	–	73	0	38	–	–	–	–	55
CCNc1c(C(=O)N(CC)CC)c2nccn2c2ncccc12	–	–	0	Non-toxic	25	26	–	60	2	29	–	–	–	–	89
CC(C)CNc1c(C(=O)N2CCN(C)CC2)c2nnc(C(C)C)n2c2ncccc12	–	–	–	Non-toxic	–	–	–	48	29	0	–	–	–	–	0
CCN(CC)C(=O)c1c(N2CCN(Cc3ccccc3)CC2)c2cccnc2n2c(C)cnc12	–	–	–	–	–	–	–	17	–	0	–	–	–	–	–
CCN(CC)C(=O)c1c(NCC(C)C)c2cccnc2n2c(C)cnc12	–	–	–	–	–	–	–	0	–	0	–	–	–	–	–
CCN(CC)C(=O)c1c(N2CCN(C)CC2)c2cccnc2n2ccnc12	56	41	–	Non-toxic	–	–	–	80	74	0	32	–	–	–	77
